25 compounds from ChEMBL document CHEMBL1629555, “Antimalarial activity of phenylthiazolyl-bearing hydroxamate-based histone deacetylase inhibitors” (Antimicrob Agents Chemother, 2008) can be followed below.

SMILES strings stand for the structures. pIC50: −log10 of the molar value. Values after ≈ are worked out from the molar mass of the structure shown. Active and inactive are the calls of the source. No cut-off for these calls is given here.

Data set [1] relates to Plasmodium falciparum. Put plainly: Antimalarial activity against drug-resistant Plasmodium falciparum D6 infected in Aotus lemurinus lemurinus monkey. Type of data set: functional, organism-based.
Data set [2] deals with Plasmodium falciparum. Put plainly: Antimalarial activity against drug-resistant Plasmodium falciparum W2. Type of data set: functional, organism-based.
The subject of data set [3] is Plasmodium falciparum. The experiment in a line: Antimalarial activity against drug-resistant Plasmodium falciparum TM91C235. In kind it is functional, organism-based.
Data set [4] relates to Plasmodium falciparum. Put plainly: Antimalarial activity against drug-resistant Plasmodium falciparum TM90C2A. In kind it is functional, organism-based.
For data set [5], the system named is Mus musculus. Put plainly: AUC in ICR mouse at 50 mg/kg/day, po assessed as metabolite W308393 level by LC/MS analysis. Type of data set: ADME, organism-based, Plasma. The arrangement: route oral. As to conditions: in vivo. In a few lines:
(§1)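 Male ICR mice, 8 weeks old, got one 50 mg/kg dose either orally or subcutaneously, with three groups of six mice per route. One mouse per group was killed at 15, 30 and 60 min and at 3, 6 and 24 h. Plasma was deproteinized with 2 volumes of acetonitrile and analysed by LC-MS/MS on a C18 column against 0–500 ng/ml standards, with parent and acid metabolite measured in the same sample. Each six-mouse group was treated as one "animal" and fitted to a two-compartment model. AUC was taken by the linear trapezoidal rule extrapolated to infinity, and Cmax and Tmax were read per "animal".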

Data set [6] concerns Mus musculus. The experiment in a line: AUC in ICR mouse at 50 mg/kg/day, sc assessed as metabolite W308393 level by LC/MS analysis. In kind it is ADME, organism-based, Plasma. As to conditions: in vivo. The arrangement: route subcutaneous. The method, boiled down:
as §1

For data set [7], the system named is Plasmodium falciparum. Put plainly: Antimalarial activity against Plasmodium falciparum at 1 nM after 48 hrs. Type of data set: functional, organism-based. The method, boiled down: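 P. falciparum-infected erythrocytes were exposed to 1 nM for 3.5 h, then washed and returned to culture. Growth was scored 48 h later relative to matched untreated controls.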

Data set [8] concerns the target T1, Histone deacetylase (Plasmodium falciparum 3D7) (UniProt Q7K6A1).
T1 sequence (whole entry): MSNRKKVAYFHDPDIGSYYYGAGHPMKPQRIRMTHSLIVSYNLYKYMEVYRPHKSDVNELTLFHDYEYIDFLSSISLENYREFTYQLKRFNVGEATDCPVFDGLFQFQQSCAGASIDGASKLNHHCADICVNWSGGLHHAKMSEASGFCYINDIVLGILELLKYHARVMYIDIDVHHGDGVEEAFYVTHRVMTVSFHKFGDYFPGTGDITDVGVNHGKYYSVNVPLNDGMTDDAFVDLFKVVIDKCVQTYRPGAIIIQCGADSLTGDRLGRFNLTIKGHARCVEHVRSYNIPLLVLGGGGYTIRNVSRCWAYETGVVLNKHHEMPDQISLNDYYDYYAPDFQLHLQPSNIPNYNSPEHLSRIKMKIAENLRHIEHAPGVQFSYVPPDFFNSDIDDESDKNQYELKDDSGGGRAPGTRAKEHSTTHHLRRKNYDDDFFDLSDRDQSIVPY
Put plainly: Inhibition of Plasmodium falciparum 3D7 histone deacetylase infected in human erythrocytes assessed as alteration of histone H3 acetylation at 1.8 to 1000 nM after 3.5 hrs by SDS-PAGE. In kind it is cell-based. In a few lines: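 About 3 × 10^9 late-trophozoite 3D7-infected erythrocytes were incubated with compound or DMSO vehicle for 3.5 h at 37°C, with an untreated sample taken at the start. Histones (about 6 × 10^8 parasites per lane) were run on SDS–15% PAGE, with silver stain as the loading check. Western blots were probed with anti-(tetra)acetyl-H4 and anti-(di)acetyl-H3 antisera (1:2,000) and read by ECL.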

Data set [9] deals with Plasmodium falciparum. Put plainly: Antimalarial activity against Plasmodium falciparum infected mouse assessed as reduction in parasitemia at 50 mg/kg, ip. In kind it is functional, organism-based. The arrangement: dose 50 mg/kg.
For data set [10], the system named is Plasmodium falciparum. Put plainly: Antimicrobial activity against Plasmodium falciparum. In kind it is functional. In a few lines: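 Labeled-hypoxanthine growth inhibition assay against strains W2, D6, TM91C235 and TM90C2A, reporting IC50. Values are single determinations, or the mean of duplicates for some compounds against D6, W2 and C235. Mefloquine and chloroquine served as assay-validity controls.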

Data set [11] is described as follows: Cytotoxicity against mouse RAW264.7 cells by MTT assay. In kind it is cell-based. As to conditions: read-out: LD50 (the source's name). In a few lines: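 LC50 in RAW macrophages was determined by MTT assay, given as the mean of 2–4 experiments with range. Selectivity index = RAW LC50 / lowest P. falciparum IC50.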
Background: Formazan colour is commonly taken as a measure of viable cells.

A short description of data set [12]: Cytotoxicity against african green monkey Vero cells by MTT assay. In kind it is cell-based. As to conditions: chlorocebus sabaeus, read-out: LC50 (the source's name).
Data set [13] in a line: Selectivity index, ratio of LC50 for mouse RAW264.7 cells to IC50 for Plasmodium falciparum. The note with it: RAW264.7 cells.
For data set [14], the system named is Plasmodium falciparum. Put plainly: Antimalarial activity against Plasmodium falciparum infected in mouse RAW264.7 cells. In kind it is functional, organism-based.
Data set [15] has as its target T1, Histone deacetylase (Plasmodium falciparum 3D7). The experiment in a line: Inhibition of Plasmodium falciparum 3D7 histone deacetylase infected in human erythrocytes assessed as alteration of histone H3 acetylation at 100 nM after 3.5 hrs by SDS-PAGE. Type of data set: cell-based. The method, boiled down: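 About 3 × 10^9 erythrocytes infected with late-trophozoite P. falciparum 3D7 were exposed to compound or to DMSO vehicle for 3.5 h at 37°C, and an untreated sample was taken at the start. Histones were extracted, about 6 × 10^8 parasites were loaded per lane on SDS–15% PAGE, and loading was checked by silver stain. Western blots were probed with anti-tetraacetyl-H4 and anti-diacetyl-H3 antisera and detected by ECL.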

For `Nc1cccc(-c2csc(C(=O)NCCCCCCC(=O)NO)n2)c1`, the negative-log IC50 (pIC50) (usually the IC50 on a negative log10 scale, so that one unit is a factor of ten) is 7.37 in data set [1], 7.40 in data set [2], 6.77 in data set [3] and 7.22 in data set [4].
In the same order, the values of `O=C(CCCCCCC(=O)Nc1nc(-c2cccc(O)c2)cs1)NO` are 8.57, 8.57, 8.77 and 8.80.
Regarding `Nc1cccc(-c2csc(NC(=O)CCCCCCC(=O)O)n2)c1`, the pIC50 was below 5.85 in data set [1], below 5.85 in data set [2], below 5.85 in [3] and 5.85 in [4]. Moreover, the AUC (as a rule, concentration integrated over time) in data set [5] is 478 ng·h/mL; in data set [6], 400 ng·h/mL.
Regarding `Nc1cccc(-c2csc(NC(=O)CCCCc3cc(C(=O)NO)no3)n2)c1`, the negative logarithm of the IC50 (pIC50) in [1] was 7.23; in [2] it was 7.14; in data set [3] it was 6.83; in data set [4] it was 7.10.
The matching figures for `O=C(CCCCCCC(=O)Nc1nc(-c2cccc(F)c2)cs1)NO`: 7.93, 7.85, 7.80 and 8.11.
The matching figures for `Nc1cc(-c2csc(NC(=O)CCCCCCC(=O)NO)n2)ccc1F`: 8.29, 8.30, 8.62 and 8.42.
Regarding `C[C@@H]1CC[C@H]2[C@@H](C)C(=O)O[C@@H]3O[C@@]4(C)CC[C@@H]1[C@]32OO4`, the result in data set [7] was Active. The inhibition result in [8] is “inactive”.
As to `CCC(=O)CCCCC[C@@H]1NC(=O)[C@H]2CCCCN2C(=O)[C@H]([C@@H](C)CC)NC(=O)[C@H](Cc2cn(OC)c3ccccc23)NC1=O` [APICIDIN], the result in data set [9] was Active. Also, in [10], the minimal inhibitory concentration (MIC) (as a rule, the lowest concentration found to suppress growth) was determined as 0.125 µg/mL (≈ 0.2 µM).
`COc1ccc(-c2csc(NC(=O)CCCCCCC(=O)NO)n2)cc1N`: the negative logarithm of the IC50 (pIC50) is 9.05 in data set [1]; 8.92 in data set [2]; 9.00 in data set [3]; 9.00 in data set [4]; 9.05 in [14]. Besides, the CC50 in data set [11] is 3.2 µM; in data set [12], 0.95 µM. The selectivity ratio in data set [13] was 3560.
In the case of `CN(C)c1cccc(-c2csc(NC(=O)CCCCCCC(=O)NO)n2)c1`, the pIC50 is 7.52 in data set [1], 7.45 in [2], 7.22 in data set [3] and 7.73 in data set [4].
The matching figures for `Nc1ccccc1-c1csc(NC(=O)CCCCCCC(=O)NO)n1`: 7.47, 7.41, 7.38 and 7.52.
In the same order, the values of `Nc1cc(-c2csc(NC(=O)CCCCCCC(=O)NO)n2)ccc1Cl` are 8.77, 8.77, 8.85 and 8.80.
For the compound `CN(CCO)c1ccc(-c2csc(NC(=O)CCCCCCC(=O)NO)n2)cc1N`, the pIC50 in data set [1] is 9.10; in data set [2] it was 9.00; in [3], 9.00; in data set [4], 9.05; in [14], 9.09. The CC50 in data set [11] was found to be 0.54 µM; in [12] it was 0.95 µM. Further, the selectivity ratio in data set [13] was 670.
In the case of `Cc1cccc(-c2csc(NC(=O)CCCCCCC(=O)NO)n2)c1`, the pIC50 in [1] is 8.41; in data set [2], 8.12; in data set [3], 8.44; in [4] it was 8.22.
On to `O=C(CCCCCCC(=O)Nc1nc(-c2ccccc2)cs1)NO`, for which the negative-log IC50 (pIC50) was 7.93 in [1], 7.87 in data set [2], 7.78 in [3] and 8.06 in data set [4].
As for `CC(/C=C/C(=O)NO)=C\[C@@H](C)C(=O)c1ccc(N(C)C)cc1`, the inhibition entry in data set [15] was “Active”.
In the case of `[N-]=[N+]=Nc1cccc(-c2csc(NC(=O)CCCCCCC(=O)NO)n2)c1`, the negative-log IC50 (pIC50) is 8.01 in data set [1], 7.75 in data set [2], 7.71 in data set [3] and 8.06 in [4].
As to `Nc1cccc(-c2csc(NC(=O)CCCCCC(=O)NO)n2)c1`, the pIC50 was 7.90 in data set [1], 7.80 in data set [2], 7.03 in [3] and 7.46 in data set [4].
As to `Cc1sc(NC(=O)CCCCCCC(=O)NO)nc1-c1cccc(N)c1`, the negative-log IC50 (pIC50) in data set [1] is 8.10; in data set [2], 8.14; in data set [3], 8.21; in data set [4], 8.40.
As to `COc1cccc(-c2csc(NC(=O)CCCCCCC(=O)NO)n2)c1`, the negative logarithm of the IC50 (pIC50) is 7.83 in data set [1], 7.95 in data set [2], 8.21 in data set [3] and 7.99 in data set [4].
Turning to `O=C(CCCCCCC(=O)Nc1nc(-c2ccsc2)cs1)NO`, the pIC50 was 8.12 in [1], 7.77 in data set [2], 8.19 in data set [3] and 8.13 in [4].
The matching figures for `Nc1ccc(-c2csc(NC(=O)CCCCCCC(=O)NO)n2)cc1`: 8.01, 8.03, 7.71 and 8.00.
As for `O=C(CCCCCCC(=O)Nc1nc(-c2ccc3ccccc3c2)cs1)NO`, the pIC50 in data set [1] is 8.48; in data set [2], 8.19; in data set [3] it was 8.51; in data set [4] it was 8.23.
Turning to `O=C(CCCCCCC(=O)Nc1ccccc1)NO` [VORINOSTAT], the CC50 stood at 2.2 µM in [11] and 0.95 µM in data set [12].
In the case of `Nc1cccc(-c2cc(C(=O)NCCCCCCC(=O)NO)no2)c1`, the pIC50 in [1] was 7.48; in [2] it was 7.16; in data set [3] it was 7.37; in data set [4], 7.55.
